Source: PubChem
CYP2C9 inhib: blocks human cytochrome P450 2C9; P11712; CYP2C9 Supersomes, luciferin-H conversion, luminescence; inhibition, % at 5 µM; 96,000 tested, 20% active; AID 777;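 active = blocking of liver enzyme CYP2C9 beyond about 50% at 5 µM, limit read from the data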
Target sequence (P11712 whole entry, looked up): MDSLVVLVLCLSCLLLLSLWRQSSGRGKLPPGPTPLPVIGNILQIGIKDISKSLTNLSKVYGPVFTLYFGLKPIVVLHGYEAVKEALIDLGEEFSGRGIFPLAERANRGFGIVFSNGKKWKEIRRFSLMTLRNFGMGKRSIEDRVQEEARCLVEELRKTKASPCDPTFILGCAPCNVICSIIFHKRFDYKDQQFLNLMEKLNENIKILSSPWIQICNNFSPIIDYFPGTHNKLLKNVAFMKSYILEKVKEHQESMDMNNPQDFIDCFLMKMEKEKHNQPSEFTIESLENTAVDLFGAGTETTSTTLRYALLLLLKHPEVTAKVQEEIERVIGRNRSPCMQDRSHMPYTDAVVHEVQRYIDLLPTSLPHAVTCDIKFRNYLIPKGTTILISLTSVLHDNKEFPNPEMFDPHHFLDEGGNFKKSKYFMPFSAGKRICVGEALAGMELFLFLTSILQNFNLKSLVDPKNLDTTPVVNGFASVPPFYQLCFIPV
CYP2C9 act: increases human cytochrome P450 2C9 activity. recombinant CYP2C9, luciferin-H conversion, luminescence; stronger effect = higher value; factor 1 = untreated enzyme, 0 = blocked. 96,000 tested, 1.4% active. activation factor at 5 µM;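 active = activation factor of 2 or more for CYP2C9 at a 5 µM dose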;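 also: 0 = sulfaphenazole-blocked wells and 1 = vehicle-only wells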
Ecoli tolC: blocks growth of E. coli BW25113 tolC mutant; OD615; growth inhibition, % at 10 µM (by protocol); 65,000 tested, 2.2% active;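 active = growth inhibition at or above a cutoff equal to the mean over every tested compound plus 3 SD, cut at about 60% in these data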;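 also: growth measured after 20 h incubation at 37 °C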
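Doses: one dose of 10 µM final / Material: E. coli BW25113 ΔtolC::kan, tolC deletion mutant strain / Buffer or medium: LB with kanamycin 50 µg/mL / Evaluation: percent growth inhibition / Detection: optical density read at 615 nm / Incubation: 37 °C, 20 h exposure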
CYP2C19 act: increases human CYP2C19 enzyme activity; recombinant CYP2C19, luciferin-H EGE luminescence; stronger effect = higher value; 0 = fully inhibited enzyme, 1 = untreated enzyme; 96,000 tested, under 10 active; AID 1025; activation factor at 5 µM;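 active = activation factor of at least 2 at 5 µM in the primary screen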;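 also: 0 = wells with 2.5 mM tranylcypromine and 1 = vehicle-only wells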
CYP2C19 inh: human CYP2C19 inhibition; P33261; CYP2C19 Supersomes, luciferin-H EGE luminescence, 30 min; inhibition, % at 5 µM; 96,000 tested, 21% active;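 active = CYP2C19 inhibition above a set limit at 5 µM in the primary screen, cut at about 50% in these data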;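 also: plate controls were negative control wells for no effect and 2.5 mM tranylcypromine positive control for full effect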
Ecoli WT expand: growth inhibitors of E. coli BW25113 wild type | AID 710 | OD600 absorbance | growth inhibition, % at 100 µM | 98,000 tested, 0.15% active;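 active = growth inhibition above about 50% at one test dose, limit read from the data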;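 also: growth measured after 20 h incubation at 37 °C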
Starred values were filed as active, the others as inactive; nt = no result given. Most compounds without a hit are left out; they make up all but 29% or so of the library.

SMILES	CYP2C9 inhib	CYP2C9 act	Ecoli tolC	CYP2C19 act	CYP2C19 inh	Ecoli WT expand
Cc1csc(NC(=O)Cn2cnnn2)n1	-13	1.1	-10	1.1	-8	-3
CCOc1ccc2nc3sc(C(=O)N4CCN(C)CC4)c(N)c3cc2c1	9	0.9	1	1.1	-6	1
CC(=O)Nc1ccc(S(=O)(=O)NC(CC(=O)NCCCN2CCOCC2)C(C)C)cc1 (stereo unspecified)	-4	1	-19	1.1	-5	25
Cc1ccc2[nH]c(C)c(CN(C)C3CCN(C)CC3)c(=O)c2c1	nt	nt	-4	nt	nt	nt
NS(=O)(=O)c1ccc(CCNC(=O)Nc2ccc(Cl)c(Cl)c2)cc1	34	0.7	nt	0.7	34	-10
CCSc1nnc2n(N)c(=O)c3ccccc3n12	-9	1.1	nt	1	-4	-10
CC(=O)OCCN(CCOC(C)=O)c1c(C)[nH]c(=O)[nH]c1=O	8	0.9	-6	1	-3	-5
CCN1CCN(c2c(Cl)cccc2NC(=O)c2ccc3c(c2)OCCO3)CC1	29	0.7	0	0.9	12	7
O=C(Nc1nc2c(s1)CCc1ccccc1-2)c1cccs1	-8	1.1	-5	0.9	9	nt
CCOC(=O)C1CCCN(C(=O)c2cn(CC)c3ccc(S(=O)(=O)N4CCCC4)cc3c2=O)C1 (stereo unspecified)	11	0.9	-12	1	5	-16
Cc1cccc(-n2ccnc2SCC(=O)Nc2nccs2)c1C	47	0.5	0	0.5	53*	-2
Cn1c(/N=C/c2cccs2)nc2ccccc21	-8	1.1	-9	1	4	5
CCCCOC(=O)CCc1nc2ccccc2[nH]c1=O	31	0.7	nt	0.3	73*	-2
COc1ccccc1NC(=S)NCCc1ccccc1	5	0.9	nt	0.2	82*	3
CCOc1ccccc1NC(=O)N1CCCC1C(=O)Nc1nnc(CC)s1 (stereo unspecified)	7	0.9	-3	0.9	6	-2
COc1ccc(-n2c(COc3ccc4ccccc4c3)nnc2SCC(=O)NCc2ccco2)cc1	52*	0.5	nt	0.5	46	-32
COc1ccc(-c2noc(CSc3nnc(-c4ccncc4)n3-c3ccc(F)cc3)n2)cc1OC	23	0.8	14	0.4	59*	-6
O=C1CC(c2cc3c(cc2Br)OCO3)C2=C(CCCC2=O)N1 (stereo unspecified)	16	0.8	-1	0.8	16	0
CCCn1c(N2CCN(CC(=O)c3c[nH]c4ccccc34)CC2)nc2c1c(=O)[nH]c(=O)n2C	70*	0.3	10	0.5	46	6
COc1ccc(CNC(=O)c2cc3c(s2)CS(=O)C3)cc1 (stereo unspecified)	54*	0.5	nt	0.3	71*	-5
CC(=O)N1CCN=C1SCc1ccc(C)cc1	29	0.7	-6	0.7	34	-5
COc1ccc2c(c1OC)C(=O)OC2CC(=O)c1ccc(O)c(O)c1 (stereo unspecified)	47	0.5	nt	0.5	51*	-2
CCN(CC)S(=O)(=O)c1ccc2c(c1)nc(SC(C)C(N)=O)n2-c1ccc(OC)cc1 (stereo unspecified)	91*	0.1	nt	0.4	62*	-10
COc1ccccc1NC(=O)CSc1nc2nc(C)cc(C)c2c(=O)[nH]1	52*	0.5	17	0.9	14	-1
COC(=O)c1sc2nc(-c3ccccc3)c3c(c2c1N)CCCC3	32	0.7	nt	1	3	-7
SMILES	CYP2C9 inhib	CYP2C9 act	Ecoli tolC	CYP2C19 act	CYP2C19 inh	Ecoli WT expand
O=C(c1ccco1)N1CCN(S(=O)(=O)c2ccc(Oc3ccccc3)cc2)CC1	84*	0.2	33	0.5	54*	-8
CCOC(=O)Cc1csc(NC(=O)CSc2nnc(-c3ccc(OC)cc3)n2C)n1	59*	0.4	-12	0.7	30	-4
O=C(CCn1c(=O)[nH]c2ccccc2c1=O)Nc1ccccc1	47	0.5	-8	0.5	53*	-1
CC(C)CCN(C)c1ccc(/C=N/n2cnnc2)cc1	95*	0	nt	0	99*	-3
C=CCc1ccccc1OCCCCN1CCCC1	-11	1.1	-5	0.9	6	5
CO/N=C(\Cn1ncc(N2CCCC2)c(Br)c1=O)c1ccc(Cl)cc1	86*	0.1	nt	0.1	89*	-14
COc1ccccc1-c1cc(C(=O)NCc2ccc(F)cc2)no1	-200	3*	92*	0.8	21	-10
CCOc1ccc(NC(=O)NCCCN2CCCC2)cc1	-1	1	nt	1	-2	4
O=C(NCc1cccs1)c1ccc(Cl)s1	6	0.9	13	0.5	54*	19
Cc1nc(S(=O)(=O)N(C)Cc2ccccc2)c(C#N)c(C)c1Cl	34	0.7	-10	0.9	10	-2
COCCn1c(=O)[nH]c2cc(C(=O)NCC3CCCO3)ccc2c1=O (stereo unspecified)	2	1	-9	1	-4	7
Cc1cc(=O)oc2c1ccc1oc(/C(=N/O)c3ccccc3)c(C)c12	60*	0.4	63*	0.9	6	23
COc1ccc2[nH]c3nc(SCc4nnc(-c5ccccc5)o4)nnc3c2c1	64*	0.4	-14	0.5	50	-8
CCn1c(-c2cc(-c3cc(OC)ccc3OC)nc3ccccc23)n[nH]c1=S	97*	0	nt	0.1	88*	-6
CCc1ccc(NC(=O)CS(=O)CC(=O)NC(C)CCc2ccco2)cc1 (stereo unspecified)	nt	nt	-9	nt	nt	-2
Cn1c(=O)n(Cc2ccccc2F)c2ccccc21	35	0.6	5	0.3	70*	0
Cc1ccc(C(=O)Nc2nccs2)cc1S(=O)(=O)N1CCCCC1	68*	0.3	26	0.3	66*	3
O=C(Nc1nc2ccc(S(=O)(=O)N3CCCCC3)cc2s1)c1ccncc1	84*	0.2	31	0.1	86*	3
O=C(O)CCC(=O)N(Cc1cccnc1)Cc1cccc(F)c1	-1	1	-25	1	-3	4
COC(=O)c1cc(NC(=O)Cc2ccc(OC)c(OC)c2)cc(C(=O)OC)c1	82*	0.2	nt	0.9	12	0
CSc1nncn1/N=C/c1ccccc1F	58*	0.4	nt	0.9	14	5
COCCCn1c(SCC(=O)N2CCCCC2C)nnc1-c1ccco1 (stereo unspecified)	-9	1.1	-10	0.9	10	3
CCCNC(=S)Nc1ccc(Br)cc1	30	0.7	nt	0.6	44	26
COc1ccc(N2C(=O)CSC23C(=O)Nc2ccccc23)cc1OC (stereo unspecified)	21	0.8	-14	0.8	25	-6
Cn1c(=O)oc2cc(S(=O)(=O)NCc3ccccn3)ccc21	-5	1	-15	0.8	24	6
COc1ccc(CNC(=O)C2=C(C)C(=O)OC23CCC(C)CC3)cc1 (stereo unspecified)	25	0.7	nt	0.5	55*	11
O=C1OC(Oc2ccccc2)(c2ccccc2)c2ccccc21 (stereo unspecified)	54*	0.5	nt	0.6	44	-2
O/N=C1/C2C3CC4C5C3C1C5C1(OCCO1)C42 (stereo unspecified)	-18	1.2	-12	1.2	-17	2
COc1ccc2[nH]c(=O)c(CN(C(=O)NC3CCCCC3)C3CCCCC3)cc2c1	23	0.8	72*	1	4	-10
